This is a sample that favours compounds with a hit; in the whole collection about 3.4% have one here.
TRPML3 ag: human TRPML3 channel agonists, primary screen, cell-based, HEK293 TRPML3-YFP, Fluo-8 calcium fluorescence, 3 µM. activation, % at 3 µM. AID 1448, 2008. 100% = the carbachol control signal. 0.29% of 220,000 active;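 active = activation above its plate's cutoff, the mean activation of the plate's test wells plus 3 SD, cut at about 12% in these data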;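 also: 0% = DMSO only wells and 100% = carbachol wells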
Target sequence (Q8TDD5 whole entry, looked up): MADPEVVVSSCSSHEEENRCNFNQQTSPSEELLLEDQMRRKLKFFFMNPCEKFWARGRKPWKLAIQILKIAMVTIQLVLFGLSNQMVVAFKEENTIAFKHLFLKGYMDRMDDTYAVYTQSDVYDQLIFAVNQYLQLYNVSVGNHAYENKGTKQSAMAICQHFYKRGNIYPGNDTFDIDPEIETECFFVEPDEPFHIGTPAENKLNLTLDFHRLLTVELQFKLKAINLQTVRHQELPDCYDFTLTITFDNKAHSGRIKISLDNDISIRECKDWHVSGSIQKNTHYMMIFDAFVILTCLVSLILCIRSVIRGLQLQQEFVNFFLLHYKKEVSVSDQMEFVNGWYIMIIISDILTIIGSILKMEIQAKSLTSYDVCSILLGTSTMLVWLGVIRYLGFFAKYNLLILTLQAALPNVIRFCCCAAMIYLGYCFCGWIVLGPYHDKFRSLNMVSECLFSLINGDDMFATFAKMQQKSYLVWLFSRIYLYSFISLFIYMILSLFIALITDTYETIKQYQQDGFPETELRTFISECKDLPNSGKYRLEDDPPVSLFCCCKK
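Test system – HEK293 line with stable expression of human TRPML3-YFP channel · Control set – carbachol 87 µM final as high control (100%), DMSO as low control (0%) · Signal – Fluo-8 calcium dye fluorescence, ex 470-495, em 515-575 nm · Incubation – 1-h 37 °C dye load, 5-s basal, 120-s post-compound reads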
TAAR1 antagonist: human TAAR1 antagonists, primary screen, Fluo-8 calcium fluorescence, CHO RD-HGA16 cells; AID 624466, 2012; antagonist; 1.5% of 360,000 active; inhibition, % at 3 µM; Trace amine-associated receptor 1 (Homo sapiens), Q96RJ0;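 active = inhibition above a per-plate cutoff, the mean inhibition of test compounds on that plate plus 3 SD, cut at about 49% in these data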;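 also: 0% = DMSO plus EC80 beta-PEA response and 100% = DMSO alone without agonist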
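Test system: RD-HGA16 CHO cells with stable hTAAR1 and Gα16 / Probe or stimulus: EC80 β-phenethylamine stimulus / Times: seeding 17-24 h prior, 75-min 37 °C, 30-min RT dye loading / Detection: Fluo-8 calcium-sensitive fluorescence / Read-out basis: % inhibition scaled between DMSO and EC80 PEA controls / Repeats: singlicate, one well per test compound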
TAAR1 ag: human TAAR1 agonists, primary screen, Fluo-8 calcium fluorescence, CHO RD-HGA16 cells | vehicle wells 0%, saturating PEA agonist 100% | Trace amine-associated receptor 1 (Homo sapiens), Q96RJ0 | activation, % at 3 µM | AID 624467, 2012 | 0.99% of 360,000 active;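 active = activation above the mean activation of all test compounds in the run plus 3 SD, cut at about 38% in these data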
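Assay system – CHO-derived RD-HGA16 cells with stable Gα16 and human TAAR1 · Compound dosing – one-point dosing at 3 µM (nominal) · Incubation – 17-24 h seeding, 75 min 37 °C dye, 30 min RT · Measured by – kinetic Fluo-8 calcium fluorescence · Control set – DMSO vehicle as 0%, PEA at EC100 as 100% · Repeats – single well for each compound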
GPR7 antagonist: GPR7 receptor antagonists, primary screen, cell-based, fluorescence, single concentration | Neuropeptides B/W receptor type 1 (Homo sapiens), P48145 | GPR7-expressing cells, fluorescence antagonist assay | inhibition, % at 4.4 µM | 1.1% of 290,000 active; in the data active = inhibition above about 16%, passing the limit was not always enough;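 also: cells stimulated with the agonist NPW; 0% = agonist with vehicle and 100% = vehicle without agonist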
zfTRPN1 agonist: zebrafish TRPN1 channel agonists, primary screen, cell-based, HEK293, calcium fluorescence. transient receptor potential cation channel N1 (TRPN1/NompC), Danio rerio. HEK293 zebrafish TRPN1-YFP, Fluo-8 calcium fluorescence; 100% = response to 87 µM carbachol. activation, % at 3 µM. 0.18% of 220,000 active. AID 1424, 2008;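 active = activation above its plate's cutoff, the mean activation of test wells on that plate plus 3 SD, cut at about 19% in these data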;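 also: 0% = DMSO alone and 100% = 87 µM carbachol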
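Assay system: Zebrafish TRPN1-YFP in HEK293 cells | Incubation: Dye loading 1 h at 37 °C, then 30 min room temperature | Measured by: Kinetic Fluo-8 fluorescence, ex 470-495, em 515-575 nm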
LANA-H2A inh: blockers of LANA interaction with H2A/H2B – biochemical, FP readout, HTS, primary screen; Protein LANA1 (Human herpesvirus 8 type P (isolate GK18)), Q9QR71; cell-free LANA-H2A/H2B peptide, fluorescence polarization; inhibition, % (concentration not given with the values); 0.6% of 320,000 active; in the data active = inhibition mostly above about 10%, no sharp cut-off; inactive = mostly below about 6.7%
TAAR1 ag conf: human TAAR1 agonists, retest of hits, confirmation, Fluo-8 calcium fluorescence, CHO RD-HGA16 cells. AID 651783, 2012. 82% of 2,400 active. activation, % at 3 µM. scaled: DMSO 0%, maximal phenethylamine 100%. shares compounds with TAAR1 ag;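 active = activation above a cutoff set at the run's mean compound activation plus 3 SD, cut at about 39% in these data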
Ga16 ag counter: nonselective calcium mobilization agonists, CHO-Ga16 cells, counter-screen for hTAAR1 agonist project, cell-based, fluorescence, CHO-Ga16 parental line; shares compounds with TAAR1 ag; Fluo-8 calcium fluorescence; normalized to maximal ATP response, DMSO zero; activation, % at 3 µM; 50% of 2,400 active;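 active = activation above the run cutoff, the mean activation over all tested wells plus 3 SD, cut at about 12% in these data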;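 also: 0% = DMSO wells and 100% = maximal ATP response on the peak over basal ratio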
TAAR1 desensitize: TAAR1 desensitization by agonist hits, confirmation, counter-screen for TAAR1 agonist project, cell-based, fluorescence, tachyphylaxis | shares compounds with TAAR1 ag | CHO RD-HGA16 hTAAR1, Fluo-8 calcium, beta-PEA response inhibition | inhibition, % at 3 µM | 46% of 2,400 active | AID 651951, 2012;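 active = inhibition above the run cutoff, the mean inhibition of all test compounds plus 3 SD, cut at about 49% in these data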;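 also: beta-PEA stimulus applied at its EC80; loss of beta-PEA calcium signal after compound pretreatment read as receptor desensitization; 0% = DMSO with beta-PEA at EC80 and 100% = DMSO alone without agonist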
Ga16 antag count: inhibition of ATP-evoked calcium response in CHO-Ga16 cells, counter-screen for TAAR1 agonist project, cell-based, fluorescence. CHO-Ga16 ATP-induced calcium, Fluo-8 fluorescence. inhibition, % at 3 µM. 39% of 2,400 active. shares compounds with TAAR1 ag. AID 651952, 2012;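 active = inhibition above the plate's mean compound inhibition plus 3 SD, computed per plate, cut at about 22% in these data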;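 also: 0% = EC80 ATP with DMSO and 100% = DMSO wells without ATP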
* marks the source's active call; other numbers are inactive results; · = not tested or not shown.

SMILES	TRPML3 ag	TAAR1 antagonist	TAAR1 ag	GPR7 antagonist	zfTRPN1 agonist	LANA-H2A inh	TAAR1 ag conf	Ga16 ag counter	TAAR1 desensitize	Ga16 antag count
C=CCN1C(=O)c2cccc3c(N4CCCCC4)ccc(c23)C1=O	4	18	29	-12	9	3	·	·	·	·
Cc1ccc(OCc2nnn(CC(=O)NS(=O)(=O)c3c(C)noc3C)c2-c2ccccc2)cc1	·	0	1	·	·	·	·	·	·	·
CC(=O)c1c(C)[nH]c(C(=O)OCc2nnc(-c3ccc([N+](=O)[O-])cc3)o2)c1C	·	20	48*	·	·	-1	5	7	18	14
Cc1ccc(Nc2nc(N)nc(N)c2N=O)cc1Cl	·	-1	75*	·	·	·	109*	29*	37	1
CC(C)CN(C(=O)c1cccc(S(=O)(=O)N2CCN(C)CC2)c1)C1CCS(=O)(=O)C1 (centres undefined)	·	-13	1	·	·	8	·	·	·	·
CNc1nc(NCCOc2ccccc2Cl)c2sccc2n1	·	72*	72*	·	·	·	51*	50*	57*	47*
Cc1nc([N+](=O)[O-])c(Br)n1Cc1ccc(Cl)c(Cl)c1	1	37	51*	2	1	·	9	5	18	13
COc1cccc(-c2c(C(=O)N/N=C(\C)c3ccc(Cl)s3)nnn2-c2nonc2N)c1	·	59*	89*	-14	·	-5	82*	52*	64*	39*
CCOC(=O)C1=C(COC(=O)C2CC(=O)N(c3ccccc3CC)C2)NC(=O)NC1C (centres undefined)	·	-9	2	·	·	·	·	·	·	·
Cc1ccc(C)c(NC(=O)N2CCc3ccccc3C2)c1	·	-5	86*	-5	·	10	73*	5	33	7
O=C(/C=C/c1cccs1)NC(=S)NNC(=O)c1ccccc1O	14*	17	88*	-8	21*	4	23	74*	15	36*
COc1ccc2c(c1)C(=O)N(c1ccc(C)cc1)C(=O)C2	1	8	4	-4	-1	3	·	·	·	·
COCc1cc(CNC(=O)C2CCC(=O)N(Cc3cccc(OC)c3)C2)[nH]n1 (centres undefined)	·	-16	0	6	·	·	·	·	·	·
CC1(C(=O)NS(=O)(=O)c2ccccc2OC(F)(F)F)CCN1C(=O)c1ccco1 (centres undefined)	·	-19	0	·	·	·	·	·	·	·
COc1ccc(/C=C/C(=O)NC(=S)NNC(=O)c2c(-c3ccccc3)noc2C)cc1	1	49*	93*	-6	1	-6	68*	66*	52*	52*
CCOc1ccc(C(=O)NC(=S)Nc2ccccn2)cc1[N+](=O)[O-]	0	1	1	12	1	10	·	·	·	·
CCN=C1NN=C(c2cc(C)n(CCc3ccccc3)c2C)CS1	0	63*	82*	-6	0	·	101*	4	93*	5
O=C1NC(=S)SC1=C1CCCC1	1	-3	-1	0	1	0	·	·	·	·
C=CCN1C(=O)/C(=C/C=C2/N(CC)c3ccc(S(=O)(=O)N(C)C)cc3N2CC)SC1=S	4	74*	107*	-5	11	-23	90*	91*	87*	88*
Cc1sc(NC(=O)CSc2nnc(COc3ccccc3)n2C)c(C#N)c1C	0	47	53*	-11	-1	1	11	4	19	8
COc1ccc(S(=O)(=O)n2nc(OC(=O)c3ccccc3)cc2N)cc1	-1	7	57*	8	-1	-1	51*	13*	6	16
O=C(CCCOc1ccccc1)NCCc1ccccc1	0	·	·	4	0	-3	·	2	·	7
O=C(NCCc1ccccc1)c1coc(=O)c(Br)c1	·	80*	87*	-7	·	0	94*	1	80*	8
CCOc1ccc(/C(C)=N/NC(=O)c2nnn(-c3nonc3N)c2-c2cccs2)cc1	·	47	119*	-13	·	3	117*	88*	38	13
O=C(N[C@@H](Cc1cccnc1)C(=O)N1CCC[C@H]1C(=O)NCCc1ccccc1Cl)C1CC1	·	26	46*	·	·	·	70*	0	58*	6
SMILES	TRPML3 ag	TAAR1 antagonist	TAAR1 ag	GPR7 antagonist	zfTRPN1 agonist	LANA-H2A inh	TAAR1 ag conf	Ga16 ag counter	TAAR1 desensitize	Ga16 antag count
O=C(CN1CCN(c2ccccc2O)CC1)Nc1ccnn1C1CCCC1	·	-6	9	·	·	-29	·	·	·	·
CCC(C)COC(c1ccccc1)(c1ccccc1)C(Oc1nc(C)cc(C)n1)C(=O)O (centres undefined)	·	8	81*	-5	·	2	128*	86*	14	8
Cc1cc(C(=O)N2CCc3ccccc3C2)no1	·	-23	3	-1	·	-6	·	·	·	·
CCc1c(-c2ccc(Br)cc2)ncn1CCc1ccccc1OC	·	12	24	·	·	·	·	·	·	·
CC1(c2ccc(OC(F)F)cc2)NC(=O)N(CC(=O)Nc2cccnc2Cl)C1=O (centres undefined)	·	73*	129*	·	·	1	131*	86*	78*	40*
CCCCCCCCN1C(=O)[C@@H](CC(=O)N2CCCCC2)C[C@@]2(C(=O)OC)C1=C[C@H](C1CCCC1)O[C@@H]2C	·	-32	-3	·	·	·	·	·	·	·
O=C(CN(c1ccc(Cl)c(Cl)c1)S(=O)(=O)c1ccccc1)N1CCc2ccccc2C1	1	10	58*	-9	0	-2	76*	5	32	12
Cc1nn(C)c(C(=O)NNC(=S)NCc2ccco2)c1Br	0	17	80*	-10	0	0	-1	5	8	1

Screening data from PubChem BioAssay.
